The test system of data set [1] is DU145 human prostate carcinoma cells. The experiment in a line: Differential nuclear staining. Type of data set: cell-based.
For data set [2], the system named is 22Rv1 human prostate cancer cells. The experiment in a line: Differential nuclear staining. It is filed as cell-based.
Data set [3] has as its system LNCaP human prostate cancer cells. The experiment in a line: Differential nuclear staining. It is filed as cell-based.
For data set [4], the system named is YT NK-like lymphoblastic lymphoma cells. The experiment in a line: Differential nuclear staining. Type of data set: cell-based.
The test system of data set [5] is human cervical HeLa cancer cells. The experiment in a line: Differential nuclear staining. It is filed as cell-based. As to conditions: for CC50: Homo sapiens, 20 h.
A short description of data set [6]: in vitro. It is filed as cell-based. As to conditions: human.
The nature of data set [7]: Differential nuclear staining. It is filed as cell-based. As to conditions: human, MCF-10A non-transformed mammary epithelial cells.
Data set [8] can be described thus: Differential nuclear staining. It is filed as cell-based. As to conditions: mouse, wild type mouse embryonic fibroblasts (MEFs).
The subject of data set [9] is YT NK-like (YT) cells. The experiment in a line: Apoptosis/necrosis by annexin V-FITC and PI flow cytometry. It is filed as cell-based. As to conditions: 18 h; for mode of cell death: KTZ 15 μM, CTZ 10 μM, complexes 20–60 μM. In a few lines:
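YT NK-like cells were exposed to test compounds for 18 h, then handled on ice, stained together with annexin V-FITC and PI, and analysed by flow cytometry with about 10,000 events per sample. Controls were 0.3% v/v DMSO solvent, 600 μM H2O2 and untreated cells. Annexin-positive cells (early plus late) were summed as apoptotic, and PI-only cells counted as necrotic. Values are the mean of three independent measurements with SD.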

Data set [10] relates to Calf Thymus (CT) DNA. The experiment in a line: Circular dichroism. Type of data set: binding. As to conditions: 20 h at 37 °C, pH 7.39 Tris/HCl buffer, up to ri 2.0 (molar ratio drug/DNA). In outline:
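Test compound stocks (1.5 mM) were freshly made in water and added to freshly prepared CT DNA (60 μM) in 5 mM Tris/HCl, 50 mM NaClO4, pH 7.39, at drug/DNA molar ratios of 0.5–2.0. Samples were incubated 20 h at 37 °C. Spectra were recorded at 25 °C over 220–420 nm, blank-corrected with noise reduction, and expressed as […].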

Data set [11] deals with all the cancer cells lines studied.

Like-named read-outs stand apart in the source and are kept apart here. Where only a bound is given, the exact number is not on record here.

Take `Clc1ccccc1C(c1ccccc1)(c1ccccc1)n1ccnc1` [CTZ, clotrimazole]: the “Relative Activity (R.A.)” value in data set [1] (DU145, relative to KTZ (1-6) or CTZ (7-12)) worked out at 1; in [2] (22Rv1, relative to KTZ (1-6) or CTZ (7-12)), 1; in [3] (LNCaP, relative to KTZ (1-6) or CTZ (7-12)), 1; in [4] (YT, relative to KTZ (1-6) or CTZ (7-12)) it was 1; in data set [5] (relative to KTZ (1-6) or CTZ (7-12)), 1. Besides, the CC50 in [1] (Homo sapiens, DU-145, 20 h) came out at 43.6 µM; in data set [2] (Homo sapiens, 22Rv1, 20 h), 19.2 µM; in data set [3] (Homo sapiens, LNCaP, 20 h) it was 15.4 µM; in data set [4] (20 h), 16.7 µM; in data set [5] it was 94.3 µM. Besides, the CC50 at 20 h in [6] was found to be 95.3 µM; in data set [7] it was 79.4 µM; in data set [8] it was 35.3 µM. For the same compound, the “apoptosis induced relative to any of the Ru-CTZ complexes” value in data set [9] was at least 3 fold. In addition, the “mode of cell death” value in data set [9] is recorded as “preferentially through apoptosis”. Moreover, the “change of CD spectrum of CT DNA” value in data set [10] was “no modifications”. Moreover, in data set [11], the “cytotoxicity against cancer cell lines (in words)” value is “moderate cytotoxicity”.
Regarding `C[SH](C)(=O)[Ru-]([Cl])([Cl])([Cl])([Cl])[SH](C)(C)=O.[Na+]` [Compound C1, Na[trans-RuCl4(DMSO)2]], the CC50 in data set [2] turned out to be 114 µM; in [3], 46.5 µM.
As to `Cc1ccc(C(C)C)cc1.Cc1ccc(C(C)C)cc1.[Cl][Ru][Cl].[Cl][Ru][Cl]` [Compound C3, [Ru(p-cymene)Cl2]2], the cytotoxic concentration (CC50) in [1] turned out to be 218 µM; in data set [2] it was 141 µM; in data set [3], 29 µM; in [4] it was 164 µM.
For the compound `CC(=O)N1CCN(c2ccc(OCC3COC(Cn4ccnc4)(c4ccc(Cl)cc4Cl)O3)cc2)CC1` (centres unmarked) [KTZ, ketoconazole], the CC50 in data set [1] (Homo sapiens, DU-145, 20 h) worked out at 28.6 µM; in data set [2] (Homo sapiens, 22Rv1, 20 h), 24.2 µM; in [3] (Homo sapiens, LNCaP, 20 h), 27.9 µM; in data set [4] (20 h), 4.9 µM; in data set [5] it was 66.7 µM. Besides, the CC50 at 20 h in data set [7] came out at 37 µM; in [8] it was 31.3 µM. Besides, in [9], the “mode of cell death” value is “preferentially through apoptosis”. Besides, in data set [10], the “change of CD spectrum of CT DNA” value is “no modifications”.

The values above are taken from article PMC4207122 (Cell biology and toxicology, 2013).
